# In ChEMBL document CHEMBL1156265, “Furo[2,3-b]pyridine-based cannabinoid-1 receptor inverse agonists: synthesis and biological evaluation. Part 1” (Bioorg Med Chem Lett, 2010):
# Calls of active or inactive are those of the source. The calls are words filed in the database; no cut-off is given here.
# What was measured:
# [1] = Inhibition of rat GABAA receptor
# In short: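 Rat GABA_A ligand-gated ion-channel binding, run within a 175-assay radioligand binding and enzymatic screening panel. IC50 estimated.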
# Canis familiaris [2] = experiment: Toxicity in anesthetized dog assessed as change in ECG intervals up to 10 mg/kg, iv relative to control; type: organism-based, Canis lupus familiaris; parameters: dose 10 mg/kg, route intravenous; settings: in vivo
# In short: (§1)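 Anesthetized dogs received a cumulative IV infusion of 1, 3 and 10 mg/kg, each dose infused over 30 min. Mean arterial pressure, heart rate and ECG intervals including QTc were compared with vehicle-treated animals. Plasma drug level was measured at the end of infusion.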
# Canis familiaris [3] = experiment: Toxicity in anesthetized dog assessed as change in heart rate up to 10 mg/kg, iv relative to control; type: organism-based, Canis lupus familiaris; parameters: dose 10 mg/kg, route intravenous; settings: in vivo; in short: as §1
# Canis familiaris [4] = experiment: Toxicity in anesthetized dog assessed as change in mean arterial pressure up to 10 mg/kg, iv relative to control; type: organism-based, Canis lupus familiaris, Artery; parameters: dose 10 mg/kg, route intravenous; settings: in vivo; in short: as §1
# [5] = biological target: Voltage-gated inwardly rectifying potassium channel KCNH2 (Homo sapiens, UniProt Q12809); experiment: Inhibition of human ERG potassium channel
# Chain of Voltage-gated inwardly rectifying potassium channel KCNH2 (Q12809 whole entry, the tested form may be a part): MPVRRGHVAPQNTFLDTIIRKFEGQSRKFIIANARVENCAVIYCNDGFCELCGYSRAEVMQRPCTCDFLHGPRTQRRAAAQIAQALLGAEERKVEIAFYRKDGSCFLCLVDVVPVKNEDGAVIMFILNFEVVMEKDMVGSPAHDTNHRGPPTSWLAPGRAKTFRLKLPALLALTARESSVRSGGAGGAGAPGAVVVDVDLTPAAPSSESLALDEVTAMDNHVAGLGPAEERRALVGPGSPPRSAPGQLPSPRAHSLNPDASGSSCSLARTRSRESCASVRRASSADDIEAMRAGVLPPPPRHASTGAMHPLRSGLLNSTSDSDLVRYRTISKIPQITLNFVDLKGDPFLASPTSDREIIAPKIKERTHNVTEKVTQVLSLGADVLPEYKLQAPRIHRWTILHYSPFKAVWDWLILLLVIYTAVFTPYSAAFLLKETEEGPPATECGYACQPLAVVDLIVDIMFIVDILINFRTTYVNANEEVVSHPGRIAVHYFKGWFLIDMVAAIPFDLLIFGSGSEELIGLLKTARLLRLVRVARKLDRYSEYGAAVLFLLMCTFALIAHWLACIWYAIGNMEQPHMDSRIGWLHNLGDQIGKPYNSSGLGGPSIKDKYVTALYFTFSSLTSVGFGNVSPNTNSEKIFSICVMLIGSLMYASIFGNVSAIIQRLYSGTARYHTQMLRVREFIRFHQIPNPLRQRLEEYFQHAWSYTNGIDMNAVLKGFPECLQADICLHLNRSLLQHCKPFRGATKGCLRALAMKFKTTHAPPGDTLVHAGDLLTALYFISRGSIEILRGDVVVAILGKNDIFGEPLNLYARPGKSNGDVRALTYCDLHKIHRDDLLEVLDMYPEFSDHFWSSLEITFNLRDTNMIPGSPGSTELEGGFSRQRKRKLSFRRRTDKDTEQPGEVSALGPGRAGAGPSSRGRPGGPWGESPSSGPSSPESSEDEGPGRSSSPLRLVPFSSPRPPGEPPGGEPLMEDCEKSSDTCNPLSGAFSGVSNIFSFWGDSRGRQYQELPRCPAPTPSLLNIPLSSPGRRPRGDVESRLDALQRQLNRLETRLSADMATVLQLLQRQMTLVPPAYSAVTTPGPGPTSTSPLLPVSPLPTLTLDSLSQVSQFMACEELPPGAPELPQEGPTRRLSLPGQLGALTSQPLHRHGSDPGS
# Canis familiaris [6] = experiment: Plasma concentration in anesthetized dog at up to 10 mg/kg, iv measured at the end of infusion; type: ADME, organism-based, Canis lupus familiaris; parameters: dose 10 mg/kg, route intravenous; settings: in vivo; in short: as §1
# Cytochrome P450 1A2 = biological target: T1, Cytochrome P450 1A2 (Homo sapiens, UniProt P05177); experiment: Inhibition of CYP1A2; type: ADME
# T1 sequence (P05177 whole entry): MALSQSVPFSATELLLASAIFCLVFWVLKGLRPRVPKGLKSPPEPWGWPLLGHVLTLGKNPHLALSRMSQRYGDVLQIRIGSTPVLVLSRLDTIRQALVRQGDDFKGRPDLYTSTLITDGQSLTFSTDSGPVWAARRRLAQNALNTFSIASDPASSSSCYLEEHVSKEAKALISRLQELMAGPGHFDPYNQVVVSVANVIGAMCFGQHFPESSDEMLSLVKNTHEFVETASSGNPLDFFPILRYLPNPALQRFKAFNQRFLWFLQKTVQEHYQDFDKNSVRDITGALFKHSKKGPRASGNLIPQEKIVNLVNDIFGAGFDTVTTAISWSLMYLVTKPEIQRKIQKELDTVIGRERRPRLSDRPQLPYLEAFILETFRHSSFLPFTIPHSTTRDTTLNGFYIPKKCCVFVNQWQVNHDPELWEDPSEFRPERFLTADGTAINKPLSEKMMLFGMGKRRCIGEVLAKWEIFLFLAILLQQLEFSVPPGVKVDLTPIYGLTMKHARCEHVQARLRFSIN
# In short: (§2)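 Inhibition of cytochrome P450 isoforms CYP3A4, CYP2C9, CYP2D6, CYP2C19 and CYP1A2, reported as IC50 in µM.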
# Cytochrome P450 2C19 = Cytochrome P450 2C19 (Homo sapiens, UniProt P33261); experiment: Inhibition of CYP2C19; type: ADME; in short: as §2
# Chain of Cytochrome P450 2C19 (P33261 whole entry): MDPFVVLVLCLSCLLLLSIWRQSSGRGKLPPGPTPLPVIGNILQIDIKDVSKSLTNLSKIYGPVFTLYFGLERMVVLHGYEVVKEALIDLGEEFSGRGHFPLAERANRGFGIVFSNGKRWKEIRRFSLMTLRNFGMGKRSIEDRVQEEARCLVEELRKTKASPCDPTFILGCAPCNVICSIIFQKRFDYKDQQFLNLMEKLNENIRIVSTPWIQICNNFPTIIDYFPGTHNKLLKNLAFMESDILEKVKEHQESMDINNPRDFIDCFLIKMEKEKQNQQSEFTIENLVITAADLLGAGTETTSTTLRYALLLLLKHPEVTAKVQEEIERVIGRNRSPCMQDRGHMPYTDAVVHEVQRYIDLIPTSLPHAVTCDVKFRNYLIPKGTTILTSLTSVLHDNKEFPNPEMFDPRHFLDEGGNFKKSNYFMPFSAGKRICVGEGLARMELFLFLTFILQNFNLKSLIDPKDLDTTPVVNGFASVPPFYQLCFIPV
# Cytochrome P450 2D6 = Cytochrome P450 2D6 (Homo sapiens, UniProt P10635); experiment: Inhibition of CYP2D6; type: ADME; in short: as §2
# Chain of Cytochrome P450 2D6 (P10635 whole entry): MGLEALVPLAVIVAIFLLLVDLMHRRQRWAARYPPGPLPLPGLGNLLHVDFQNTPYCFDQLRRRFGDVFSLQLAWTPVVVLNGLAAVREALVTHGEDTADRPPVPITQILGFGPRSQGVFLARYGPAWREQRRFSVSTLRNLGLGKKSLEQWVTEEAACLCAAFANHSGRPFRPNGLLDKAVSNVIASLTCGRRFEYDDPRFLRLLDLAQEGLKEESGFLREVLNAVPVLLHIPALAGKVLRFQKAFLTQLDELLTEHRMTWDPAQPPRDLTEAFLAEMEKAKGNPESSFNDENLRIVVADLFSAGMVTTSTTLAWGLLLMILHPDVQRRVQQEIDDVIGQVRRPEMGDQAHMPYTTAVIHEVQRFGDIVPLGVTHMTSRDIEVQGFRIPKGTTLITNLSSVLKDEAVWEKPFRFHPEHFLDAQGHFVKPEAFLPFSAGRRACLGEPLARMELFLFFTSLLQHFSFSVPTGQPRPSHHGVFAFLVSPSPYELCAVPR
# Cytochrome P450 2C9 = Cytochrome P450 2C9 (Homo sapiens, UniProt P11712); experiment: Inhibition of CYP2C9; type: ADME; in short: as §2
# Chain of Cytochrome P450 2C9 (P11712 whole entry): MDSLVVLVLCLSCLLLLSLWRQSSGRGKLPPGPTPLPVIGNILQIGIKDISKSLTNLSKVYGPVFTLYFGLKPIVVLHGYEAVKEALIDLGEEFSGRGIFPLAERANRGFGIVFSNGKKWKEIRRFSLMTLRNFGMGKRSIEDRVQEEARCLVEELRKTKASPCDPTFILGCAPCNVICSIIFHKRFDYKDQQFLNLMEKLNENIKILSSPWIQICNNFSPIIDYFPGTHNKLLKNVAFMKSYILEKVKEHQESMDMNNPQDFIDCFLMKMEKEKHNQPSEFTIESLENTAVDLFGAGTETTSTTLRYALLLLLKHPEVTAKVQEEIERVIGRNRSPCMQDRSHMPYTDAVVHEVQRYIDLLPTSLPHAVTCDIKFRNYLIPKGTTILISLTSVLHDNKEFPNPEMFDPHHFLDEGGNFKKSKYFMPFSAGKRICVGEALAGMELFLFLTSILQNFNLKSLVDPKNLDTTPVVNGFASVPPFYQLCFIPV
# Cytochrome P450 3A4 = Cytochrome P450 3A4 (Homo sapiens, UniProt P08684); experiment: Inhibition of CYP3A4; type: ADME; in short: as §2
# Chain of Cytochrome P450 3A4 (P08684 whole entry): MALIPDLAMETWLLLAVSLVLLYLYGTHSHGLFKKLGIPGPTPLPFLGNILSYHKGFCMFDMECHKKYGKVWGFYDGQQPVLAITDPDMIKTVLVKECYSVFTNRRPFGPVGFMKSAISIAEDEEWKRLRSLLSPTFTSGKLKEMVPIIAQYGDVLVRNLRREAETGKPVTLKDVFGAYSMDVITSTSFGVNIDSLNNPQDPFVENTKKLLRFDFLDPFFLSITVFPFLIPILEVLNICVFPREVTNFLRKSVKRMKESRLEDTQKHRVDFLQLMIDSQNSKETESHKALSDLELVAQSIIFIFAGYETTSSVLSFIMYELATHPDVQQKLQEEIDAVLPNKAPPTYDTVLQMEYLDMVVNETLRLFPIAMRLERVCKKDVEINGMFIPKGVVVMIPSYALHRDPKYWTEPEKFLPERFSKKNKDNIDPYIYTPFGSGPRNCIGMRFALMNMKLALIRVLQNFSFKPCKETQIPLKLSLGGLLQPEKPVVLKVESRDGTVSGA
# [7] = Metabolic stability in rat bile assessed as compound recovery at 1 mg/kg; type: ADME, organism-based; parameters: dose 1 mg/kg; settings: read-out: Activity
# In short: (§3)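 Radioactivity excreted in bile and urine measured as percent of dose.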
# Rattus norvegicus [8] = experiment: Reduction of body weight in rat at 1 mg/kg, po relative to control; type: functional; parameters: scale not given: the % may be the effect or the level left
# In short: (§4)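 Chronic study in diet-induced obese rats with daily oral dosing at 1 mg/kg (for some compounds 0.1 and 0.3 mg/kg as well). Body weight change and cumulative food intake suppression were measured relative to vehicle. The 14-day study ended 18 h after the day-14 dose; one study ended on day 13.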
# Rattus norvegicus [9] = experiment: Reduction of body weight in DIO rat assessed as weight change at 1 mg/kg, po after 2 weeks; type: functional, organism-based; parameters: dose 1 mg/kg
# In short: (§5)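 DIO rats were dosed orally once daily for 2 weeks at 0.1, 0.3 or 1 mg/kg. Body weight change (g) was compared with vehicle, and the study ended 18 h after the day-14 dose.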
# Rattus norvegicus [10] = experiment: Reduction of body weight in DIO rat assessed as weight change at 0.1 mg/kg, po after 2 weeks; type: functional, organism-based; parameters: dose 0.1 mg/kg; in short: as §5
# Rattus norvegicus [11] = experiment: Reduction of body weight in DIO rat assessed as weight change at 0.3 mg/kg, po after 2 weeks; type: functional, organism-based; parameters: dose 0.3 mg/kg; in short: as §5
# [12] = Metabolic stability in rat urine assessed as compound recovery at 1 mg/kg; type: ADME, organism-based; parameters: dose 1 mg/kg; settings: read-out: Activity; in short: as §3
# Rattus norvegicus [13] = experiment: Suppression of cumulative food intake in rat at 1 mg/kg, po relative to control; type: functional; in short: as §4
# Mus musculus [14] = experiment: Suppression of food intake in Cnr1+/+ C57BL/6 mouse at 1 mg/kg, po measured for 18 hrs by overnight food intake study; type: functional
# In short: (§6)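 The overnight food intake study used ad libitum fed male mice aged 14–16 weeks, Cnr1+/+ (n = 10) and Cnr1−/− (n = 7). Mice received a single oral dose of 1 mg/kg. Food intake and body weight change were measured over 18 h relative to vehicle-treated mice.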
# Mus musculus [15] = experiment: Reduction of body weight in Cnr1+/+ C57BL/6 mouse at 1 mg/kg, po measured for 18 hrs; type: functional; in short: as §6
# Rattus norvegicus [16] = experiment: Reduction of body weight in DIO rat assessed as weight change at 1 mg/kg, po after 18 hrs; type: functional
# In short: (§7)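 Acute study in diet-induced obese rats. A single oral dose was given and rats were monitored for 18 h. Food intake suppression and body weight change were measured relative to vehicle-treated controls.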
# Rattus norvegicus [17] = experiment: Suppression of food intake in DIO rat at 1 mg/kg, po relative to control; type: functional; in short: as §7
# [18] = Bioavailability in rat; type: ADME, organism-based; settings: in vivo
# [19] = Half life in rat; type: ADME, organism-based; settings: in vivo
# [20] = Plasma clearance in rat; type: ADME, organism-based
# [21] = Ratio of drug level in brain to plasma in rat at 1 mg/kg, iv after 4 hrs; type: ADME, organism-based; parameters: dose 1 mg/kg, route intravenous
# [22] = Drug level in rat brain at 1 mg/kg, iv after 4 hrs; type: ADME, organism-based; parameters: dose 1 mg/kg, route intravenous; settings: read-out: Drug uptake
# [23] = Drug level in rat plasma at 1 mg/kg, iv after 4 hrs; type: ADME, organism-based; parameters: dose 1 mg/kg, route intravenous; settings: read-out: Drug uptake
# [24] = Bioavailability in dog; type: ADME, organism-based, Canis lupus familiaris; settings: in vivo
# In short: (§8)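 PK in dog and rhesus macaque. Bioavailability, plasma clearance (mL/min/kg) and terminal half-life derived from plasma drug levels.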
# [25] = Half life in dog; type: ADME, organism-based, Canis lupus familiaris; settings: in vivo; in short: as §8
# [26] = Plasma clearance in dog; type: ADME, organism-based, Canis lupus familiaris; in short: as §8
# Rattus norvegicus [27] = experiment: Reduction of body weight in DIO rat assessed as weight change at 1 mg/kg, po daily measured 18 hrs post dose on day 14; type: functional; in short: as §4
# [28] = Bioavailability in rhesus monkey; type: ADME, organism-based, Macaca mulatta; settings: in vivo; in short: as §8
# [29] = Half life in rhesus monkey; type: ADME, organism-based, Macaca mulatta; settings: in vivo; in short: as §8
# [30] = Plasma clearance in rhesus monkey; type: ADME, organism-based, Macaca mulatta; in short: as §8
# [31] = biological target: GABA-A receptor; agonist GABA site; experiment: Partial agonist activity at human alpha-1-beta-3-gamma-2 GABAA receptor expressed in […] cells; type: functional, cell-based
# In short: (§9)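 Whole-cell electrophysiology in Ltk cells expressing human α1β3γ2 GABA_A receptors. EC50 determined, and maximal efficacy expressed relative to the maximum GABA response.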
# [32] = biological target: GABA-A receptor; alpha-1/beta-3/gamma-2 (Homo sapiens) (UniProt P14867+P18507+P28472); experiment: Partial agonist activity at human alpha-1-beta-3-gamma-2 GABAA receptor expressed in […] cells at 3 uM; type: functional, cell-based; in short: as §9
# Rattus norvegicus [33] = experiment: Toxicity in Sprague-Dawley rat at 30 mg/kg, po by rotarod test; type: organism-based; parameters: dose 30 mg/kg, route oral; settings: in vivo
# In short: (§10)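 Male Sprague Dawley rats dosed orally at 30 mg/kg. Motor coordination assessed on rotarod, with plasma and brain drug levels measured.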
# Plasma [34] = experiment: Drug level in Sprague-Dawley rat plasma at 30 mg/kg, po; type: ADME, organism-based; parameters: dose 30 mg/kg, route oral; settings: in vivo, read-out: Drug uptake; in short: as §10
# Brain [35] = experiment: Drug level in Sprague-Dawley rat brain at 30 mg/kg, po; type: ADME, organism-based; parameters: dose 30 mg/kg, route oral; settings: in vivo, read-out: Drug uptake; in short: as §10
# Plasma [36] = experiment: Drug level in CD1 mouse plasma at 30 mg/kg, po; type: ADME, organism-based; parameters: dose 30 mg/kg, route oral; settings: in vivo, read-out: Drug uptake
# Brain [37] = experiment: Drug level in CD1 mouse brain at 30 mg/kg, po; type: ADME, organism-based; parameters: dose 30 mg/kg, route oral; settings: in vivo, read-out: Drug uptake
# Plasma [38] = experiment: Drug level in CD1 mouse plasma at 100 mg/kg, po; type: ADME, organism-based; parameters: dose 100 mg/kg, route oral; settings: in vivo, read-out: Drug uptake
# Brain [39] = experiment: Drug level in CD1 mouse brain at 100 mg/kg, po; type: ADME, organism-based; parameters: dose 100 mg/kg, route oral; settings: in vivo, read-out: Drug uptake
# Mus musculus [40] = experiment: Toxicity in CD1 mouse assessed as hyperactive response at 100 mg/kg, po; type: organism-based; parameters: dose 100 mg/kg, route oral; settings: in vivo
# Mus musculus [41] = experiment: Toxicity in CD1 mouse assessed as ataxia at 100 mg/kg, po; type: organism-based; parameters: dose 100 mg/kg, route oral; settings: in vivo
# Rattus norvegicus [42] = experiment: Suppression of food intake in DIO rat at 1 mg/kg, po measured 18 hrs post dose on day 14 relative to control
smiles,measurement,setting,value
CC(C)(O)C(=O)c1oc2nc(-c3ccccc3Cl)c(-c3ccc(Cl)cc3)cc2c1NC(=O)CO,IC50,[1],1.8 µM
same,Activity,Canis familiaris [2],Non-toxic
same,Activity,Canis familiaris [3],Non-toxic
same,Activity,Canis familiaris [4],Non-toxic
same,IC50,[5],6.6 µM
same,concentration,Canis familiaris [6],50000 nM
same,IC50,Cytochrome P450 1A2,> 100 µM
same,IC50,Cytochrome P450 2C19,43 µM
same,IC50,Cytochrome P450 2D6,73 µM
same,IC50,Cytochrome P450 2C9,17 µM
same,IC50,Cytochrome P450 3A4,98 µM
same,dose excreted,[7],87%
same,Activity,Rattus norvegicus [8],4.3%
same,Activity,Rattus norvegicus [9],Active
same,Activity,Rattus norvegicus [10],inactive
same,Activity,Rattus norvegicus [11],Active
same,dose excreted,[12],5%
same,Activity,Rattus norvegicus [13],24%
same,Activity,Mus musculus [14],53%
same,Activity,Mus musculus [15],-0.79 g
same,Activity,Rattus norvegicus [16],-7 g
same,Activity,Rattus norvegicus [17],47%
same,bioavailability,[18],64%
same,half-life,[19],7.5 h
same,clearance,[20],8.6 mL/min/kg
same,Kp at 4 h,[21],0.64
same,concentration at 4 h,[22],94 nM
same,concentration at 4 h,[23],147 nM
same,bioavailability,[24],9%
same,half-life,[25],1.8 h
same,clearance,[26],33 mL/min/kg
same,Activity,Rattus norvegicus [27],-2 g
same,bioavailability,[28],50%
same,half-life,[29],17 h
same,clearance,[30],2.1 mL/min/kg
same,EC50,[31],0.7 µM
same,Efficacy,[32],18%
same,Activity,Rattus norvegicus [33],Non-toxic
same,concentration,Plasma [34],500 nM
same,concentration,Brain [35],500 nM
same,concentration,Plasma [36],7000 nM
same,concentration,Brain [37],2300 nM
same,concentration,Plasma [38],24000 nM
same,concentration,Brain [39],6500 nM
same,Activity,Mus musculus [40],Toxic
same,Activity,Mus musculus [41],Toxic
same,Activity,Rattus norvegicus [42],24%
